Results published in ChEMBL document CHEMBL1124852, “Synthesis of 3-arylecgonine analogues as inhibitors of cocaine binding and dopamine uptake” (J Med Chem, 1990).

Columns and labels:
[1] = target: Sodium-dependent dopamine transporter (Bos taurus, UniProt P27922); assay: Competitive inhibition against [3H]cocaine binding to cocaine receptor in bovine striatal tissue; format: tissue-based, Striatum
How it was run: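 Bovine striatum (caudate, putamen, globus pallidus, nucleus accumbens) homogenised in ice-cold 10 mM Na2HPO4 with 0.32 M sucrose, pH 7.4. Pelleted twice at 17000g for 20 min and resuspended to about 3.0 mg/mL protein (Lowry). [3H]cocaine (29.7 Ci/mmol) binding measured by filtration. Triplicates; mean of three experiments; IC50 by log-logit transformation.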

Bos taurus = species on record: Bos taurus; assay: Competitive inhibition against [3H]dopamine uptake in bovine striatal tissue; format: functional, Striatum
How it was run: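 Striatal P2 synaptosomes prepared in ice-cold 0.3 M sucrose with […], pH 7.4 (3000g for 10 min, then supernatant at 17000g for 20 min). [3H]dopamine (30 Ci/mmol) uptake read by filtration at 37 °C; nonspecific uptake measured at 4 °C. Run in triplicate; mean of three experiments; IC50 from log-logit transformation.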

Chain of Sodium-dependent dopamine transporter (P27922 whole entry): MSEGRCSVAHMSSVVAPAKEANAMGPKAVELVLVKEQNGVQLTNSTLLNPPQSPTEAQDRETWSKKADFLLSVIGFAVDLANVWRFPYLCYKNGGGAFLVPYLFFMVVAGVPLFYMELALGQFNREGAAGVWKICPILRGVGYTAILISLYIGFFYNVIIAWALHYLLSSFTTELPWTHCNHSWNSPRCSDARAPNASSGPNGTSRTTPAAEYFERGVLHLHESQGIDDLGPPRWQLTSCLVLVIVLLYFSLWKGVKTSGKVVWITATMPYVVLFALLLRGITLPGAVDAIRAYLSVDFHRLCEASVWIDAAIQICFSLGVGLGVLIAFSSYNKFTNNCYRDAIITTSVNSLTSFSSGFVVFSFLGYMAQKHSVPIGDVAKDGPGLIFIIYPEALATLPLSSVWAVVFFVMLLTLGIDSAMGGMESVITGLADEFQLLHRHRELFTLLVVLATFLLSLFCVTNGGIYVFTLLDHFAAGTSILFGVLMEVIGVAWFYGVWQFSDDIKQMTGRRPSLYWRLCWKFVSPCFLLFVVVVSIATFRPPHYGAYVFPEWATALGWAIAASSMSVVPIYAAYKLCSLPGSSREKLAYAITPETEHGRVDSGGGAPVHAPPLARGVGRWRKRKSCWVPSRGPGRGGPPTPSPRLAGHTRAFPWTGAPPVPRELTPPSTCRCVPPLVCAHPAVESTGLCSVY

## COC(=O)C1C(c2ccc(N)cc2)CC2CCC1N2C (stereo not drawn)
[1]
  IC50: 192 nM
Bos taurus; Bos taurus, Striatum
  IC50: 557 nM

## COC(=O)[C@@H]1C2CC[C@H](C[C@@H]1c1ccccc1)N2C (mixture of isomers; form 1)
[1]
  IC50: 22 nM
Bos taurus
  IC50: 133 nM

## COC(=O)[C@@H]1C2CC[C@H](C[C@@H]1c1ccccc1)N2C (mixture of isomers; form 2)
[1]
  IC50: 1200 nM
Bos taurus
  IC50: 2100 nM

## COC(=O)C1C(c2ccc([N+](=O)[O-])cc2[N+](=O)[O-])CC2CCC1N2C (racemic)
[1]
  IC50: 11000 nM
Bos taurus; Bos taurus, Striatum
  IC50: 30000 nM
